# High-throughput results: PubChem BioAssay, several laboratories
# An excerpt weighted towards active compounds, which were near 4.9% of everything screened.
# PHOSPHO1 block = blocks human PHOSPHO1 phosphatase activity | Q8TCT1 | recombinant PHOSPHO1, absorbance phosphatase assay | inhibition, % at 13.3 µM | 290,000 compounds, 1.1% hits; in the data active = inhibition above about 60%
# Lipid droplet = hepatic lipid droplet formation modulation. AML12 mouse hepatocytes, oleate lipid droplets, BODIPY imaging. AID 1656. inhibition, % at 6.5 µM. 240,000 compounds, 0.4% hits;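 active = lipid droplet intensity inhibited by at least 50%, with more than 500 cells counted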
#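 Material – mouse AML12 hepatocyte cell line, fixed after treatment · Compound dosing – one dose, 6.5 µM compound · Times – compound with oleate, overnight · Measured by – Image-based BODIPY and DAPI two-channel analysis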
# HSF1 inhib = HSF1 inhibition; NIH3T3-HGL HSE-luciferase, MG132-induced, luminescence 8 h; active compounds read low; activity change, negative = inhibition, % at 7.5 µM (by protocol); 300,000 compounds, 0.77% hits; AID 2098;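 active = more than half of replicate wells show activity change below -50%, luminescence cut by over half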;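 note: luciferase reports HSF-1 transcriptional activity via heat shock element; 0% = median of DMSO wells and -100% = zero luminescence signal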
# CHT allo act = allosterically activates the human high affinity choline transporter | 310,000 compounds, 0.49% hits | CHT-expressing cells, membrane potential dye, choline EC20; active compounds read high; LV-AA mutant CHT in HEK293 cells | B-score at 10 µM | Q9GZV3 | AID 488977;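 active = initial fluorescence not abnormally high and integrated response B-score, plate-corrected, over 3 SD above library mean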
# Target sequence (Q9GZV3 whole entry, looked up): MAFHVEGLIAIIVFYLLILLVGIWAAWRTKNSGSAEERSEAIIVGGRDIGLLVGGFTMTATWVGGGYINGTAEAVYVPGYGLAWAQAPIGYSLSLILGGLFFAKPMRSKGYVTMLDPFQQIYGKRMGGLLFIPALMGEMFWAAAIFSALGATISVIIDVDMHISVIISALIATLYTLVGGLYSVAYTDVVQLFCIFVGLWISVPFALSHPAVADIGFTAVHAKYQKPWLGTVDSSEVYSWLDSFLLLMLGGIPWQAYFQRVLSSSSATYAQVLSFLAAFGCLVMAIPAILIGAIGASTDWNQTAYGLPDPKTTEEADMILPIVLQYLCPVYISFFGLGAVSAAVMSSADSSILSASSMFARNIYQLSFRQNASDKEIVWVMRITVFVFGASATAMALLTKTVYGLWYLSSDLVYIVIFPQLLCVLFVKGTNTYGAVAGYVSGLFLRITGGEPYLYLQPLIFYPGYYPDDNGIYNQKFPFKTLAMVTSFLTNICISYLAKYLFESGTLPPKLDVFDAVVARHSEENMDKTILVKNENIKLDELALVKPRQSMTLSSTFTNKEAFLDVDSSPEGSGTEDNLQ
# CHT block = human CHT choline transport inhibition. Q9GZV3. CHT-expressing cells, membrane potential dye, choline response; active compounds read low. B-score at 10 µM. 310,000 compounds, 0.86% hits. AID 488975;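 active = B-score over 3 SD under the library average, and starting fluorescence ratio not unusually high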;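 note: choline stimulus applied at its EC90 after an EC20 pre-addition; B-score computed on integrated fluorescence ratio after choline addition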
# HSF-1 act = increases HSF-1 driven luciferase reporter signal; NIH3T3-HGL HSF-1 luciferase reporter, MG132, 8 h; 100% = twice DMSO control signal; activation, % at 9 µM; 300,000 compounds, 1.7% hits;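 active = mean replicate activation of at least 50% with a set share of replicates each reaching 50%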;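 note: 0% = median of the neutral control wells and 100% = twice that signal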
# CHT act confirm = confirmation of human choline transporter (CHT) activators. shares compounds with CHT allo act. CHT-expressing cells, membrane potential dye fluorescence (FDSS); % of choline EC20–EC90 response window; HEK293 expressing CHT LV-AA mutant; choline added at its EC20. AID 504833. activation, % at 10 µM. 2,500 compounds, 91% hits;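 active = primary screen active, with duplicate mean activation above negative control mean plus 3 SD, cut at about 11% in these data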
# HEK293 MP dye = counter-screen for CHT activators: effect in parental HEK293 cells. shares compounds with CHT allo act. membrane potential dye fluorescence (FDSS); measured after EC20 choline addition. ratio readout change at 10 µM, hits read low. 2,500 compounds, 62% hits;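 active = duplicate-averaged ratio beyond 3 SD from buffer wells, up or down, though filed actives are nearly all decreases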
# Starred values were filed as active, the others as inactive; i = inactive; / = no result shown; ! = not active in a repeat.
SMILES,PHOSPHO1 block,Lipid droplet,HSF1 inhib,CHT allo act,CHT block,HSF-1 act,CHT act confirm,HEK293 MP dye
CCOc1ccc(-c2nnc(-c3ccncc3)o2)cc1OCC,32.3,1.6,1.1,i,i,2.3,61.2*,-49.3*
COc1ccc(C[C@H]2CN3C(=NC[C@H]3Cc3ccccc3)N2CCNC(=O)CCC2CCCCC2)cc1,13.5,-0.2,11.3,i,i,-7.0,31.9*,i
COc1ccccc1CN1CCC(CNS(=O)(=O)c2cc(-c3onc(C)c3C)ccc2OC)CC1,39.9,-53.2,7.9,i,i,16.7,39.5*,-47.7*
c1cn(-c2ccc(-c3ccnc4ncnn34)cc2)cn1,20.3,9.3,0.9,8.47*,i,1.6,40.9*,-39.5*
O=C(NCc1cccnc1)Nc1cccc(F)c1,24.7,-0.3,2.2,i,i,5.0,/,/
Cc1cc(OCC(=O)NCCCn2ccnc2)c2c(C)cc(=O)oc2c1,49.0,9.4,-4.0,7.08*,i,-11.3,65.2*,-55.6*
CCN(Cc1ccccc1)CC(O)COC(c1ccc(OC)cc1)c1ccc(OC)cc1 (configuration not stated),18.7,0.6,-0.8,i,i,11.4,15.3*,i
CC(=O)c1c(C)nc2ccccc2c1N,11.3,1.8,-0.2,8.56*,i,-5.2,56.2*,-43.8*
Cc1ccc(-c2nc3c4ccccc4ccn3c2CN2CCCCC2)cc1,-2.2,-9.0,0.0,i,i,-23.2,/,/
Nc1c(Cl)ncnc1NCCc1ccc(O)cc1,24.0,-7.0,1.9,i,i,3.6,/,/
COc1ccc(-c2nnc(SCC(=O)Oc3ccc(C)cc3)o2)cc1,20.6,-7.0,-5.9,i,i,-6.0,/,/
CCCCN(Cc1ccco1)C(=O)C1CCCN(c2ncnc3c2nc2n3CCCCC2)C1 (configuration not stated),34.4,-49.4,-7.5,i,i,-0.5,17.6*,i
CCOc1ccc(NC(=O)CN2C(=O)CSc3ccc(S(=O)(=O)N4CCOCC4)cc32)cc1,6.9,-8.6,3.3,i,i,15.2,/,/
C[n+]1cn(Cc2cc(Cl)ccc2OC(F)F)c2ccccc21,25.7,-1.1,4.6,7.26*,i,7.0,54.1*,i
CCOC(=O)c1cnn(-c2sc(C(=O)OCC)c(C)c2C(=O)OCC)c1N,/,/,2.3,6.56*,i,-5.4,-3.1,i
C[C@H]1[C@H](c2ccccc2)C[C@@H](C(=O)O)C1(C)C,/,/,-3.4,i,i,1.6,/,/
Nc1sc(-c2ccccc2)n[n+]1Cc1cccc2cccnc12,25.1,9.1,21.6,7.82*,i,36.7,12.4*,i
N#Cc1c2c(c(-c3ccccc3Cl)[nH]c1=S)CCCC2,-4.5,14.3,/,/,/,/,/,/
Cc1ccccc1NS(=O)(=O)c1ccc2[nH]c(=O)[nH]c2c1,-11.9,29.8,-9.1,i,i,-7.5,/,/
O=C(CSC1=NCCN1)Nc1cccc([N+](=O)[O-])c1,-24.1,-10.1,8.8,6.68*,i,26.2,50.6*,-45.4*
COc1cccc(S(=O)(=O)NCc2ccc(C(=O)Nc3ccc(C)cc3)cc2)c1,7.8,8.0,-2.4,i,i,-7.0,/,/
Nc1ccc2c(c1)N1CCN=C1S2,25.3,/,-15.9,i,i,4.5,54.0*,-48.6*
COc1ccc(C(c2c(C)n(C)n(-c3ccccc3)c2=O)c2c(C)n(C)n(-c3ccccc3)c2=O)cc1OC,-2.4,-18.6,7.5,i,i,28.0,/,/
C/C=C\C=C/C(=O)Nc1cccc(C2=NOC3(C2)C[C@@H](C(N)=O)N(C(=O)/C=C/C=C\C)C3)c1 (some centres not stated),22.1,-18.5,-8.6,i,i,/,/,/
CC(NC(=O)c1cc2cc(Br)ccc2oc1=N)c1ccccc1 (configuration not stated),26.3,0.7,-1.4,i,i,-8.7,/,/
